Screening data deposited in PubChem by several laboratories.
Only some compounds are listed: those with a hit (about 1.8% of all), similar ones and a draw of the others.
GalR3 antag: human GalR3 antagonism; O60755; HEK293 GalR3-CNG cAMP membrane potential fluorescence; galR3 body fused to GalR1 C-terminus; inhibition, % at 3 µM; 0.44% of 360,000 active;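 active = inhibition above the screen-wide average plus 3 SD, cut at about 13% in these data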;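 also: forskolin and galanin both at EC90 stimulate the cells; cAMP rise reported by CNG channel membrane potential dye signal; 0% = forskolin plus galanin with DMSO and 100% = forskolin alone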
Target sequence (O60755 1-299 limits assumed): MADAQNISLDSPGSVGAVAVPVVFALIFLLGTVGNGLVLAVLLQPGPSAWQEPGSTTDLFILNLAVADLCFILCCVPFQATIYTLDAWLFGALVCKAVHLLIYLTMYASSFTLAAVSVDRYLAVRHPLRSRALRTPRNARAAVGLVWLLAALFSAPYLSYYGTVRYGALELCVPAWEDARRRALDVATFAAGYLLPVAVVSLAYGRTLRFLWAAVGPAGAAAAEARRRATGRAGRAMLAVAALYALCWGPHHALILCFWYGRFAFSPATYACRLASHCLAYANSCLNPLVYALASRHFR
NR2E3 ag-1: activates human NR2E3 receptor. Q9Y5X4. CHO-S Gal4-NCOR/VP16-NR2E3 two-hybrid, luciferase. inhibition of corepressor binding, % at 3.98 µM. 0.35% of 360,000 active. AID 602229;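 active = inhibition above the mean of all tested compounds plus 3 SD, cut at about 70% in these data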;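 also: 0% = DMSO with NR2E3 transfected cells and 100% = cells lacking NR2E3 construct; higher means lower luciferase signal from less NR2E3 corepressor binding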
Jurkat NFkB inh: inhibitors of the PMA/ionomycin-induced NF-kB reporter in Jurkat cells; inhibition, % at 4 µM; 0.53% of 330,000 active; PMA/ionomycin-induced NF-kB luciferase reporter, luminescence; in the data active = inhibition above about 50%
NR2E3 ag-2: activates human photoreceptor nuclear receptor NR2E3; GST-NR2E3/biotin-RetCOR TR-FRET, 1536-well; inhibition of corepressor binding, % at 4.78 µM; 0.12% of 320,000 active; AID 2300;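 active = percent inhibition above the cutoff of mean plus 3 SD of all tested compounds, set per screening campaign, cut at about 20% in these data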;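 also: 0% = DMSO wells and 100% = biotin wells as full block of FRET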
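system = GST-tagged NR2E3 plus biotinylated RetCOR corepressor | input = 1.35 nM GST-NR2E3 | also added = 7 nM biotin-RetCOR | schedule = 5 h incubation at 4 °C | measured by = TR-FRET with europium anti-GST and streptavidin-D2, 340 nm excitation | read-out = percent loss of FRET ratio relative to control wells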
Gli-Sufu block: Gli-Sufu pathway antagonism; Sufu-KO-LIGHT fibroblasts, Gli luciferase reporter luminescence; inhibition, % at 5 µM; 0.74% of 340,000 active;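 active = inhibition above about 55%, limit read from the data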;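 also: 0% = DMSO-treated cells and 100% = wells with medium but no cells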
697 NFkB inh: inhibitors of the PMA/ionomycin-induced NF-kB reporter in 697 B cells | 697 B-cell NF-kB luciferase reporter, 16 h | inhibition, % at 4 µM | 0.33% of 330,000 active | AID 435022; in the data active = inhibition above about 35%
Jurkat NFkB conf: lowers PMA/ionomycin-induced NF-kB signal in Jurkat cells. AID 435020. shares compounds with Jurkat NFkB inh. Jurkat NF-kB luciferase, 16 h. inhibition, % at 4 µM. 27% of 2,700 active;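 active = inhibition reaching about 45% at 4 µM in either replicate, limit read from the data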;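 also: plate controls were PMA/ionomycin stimulated DMSO wells for no effect and unstimulated DMSO wells for full effect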
An asterisk follows results filed as active; x = no result given.

SMILES	GalR3 antag	NR2E3 ag-1	Jurkat NFkB inh	NR2E3 ag-2	Gli-Sufu block	697 NFkB inh	Jurkat NFkB conf
COc1ccc(NS(=O)(=O)c2cc(NC(=O)c3ccco3)ccc2N2CCCC2)cc1	-8.1	-0.4	61.7*	-1.7	0.2	-111.7	8.5
CCOc1ccc2[nH]c3c(N4CCc5ccccc5C4)ncnc3c2c1	0.3	-2.8	51.6*	4.3	22.9	-24.2	21.4
Cc1c2ccncc2cc2c1[nH]c1ccccc12	-6.3	7.8	x	x	16.5	x	x
CCCNC(=O)c1ccc(-c2nc3ccccc3s2)s1	-3.7	-65.8	-161.0	-0.3	10.0	-57.7	-94.7
COC(=O)c1ccc(C(=O)NC2CCCc3c2cnn3-c2ccc(C)c(C)c2)cc1 (configuration not stated)	1.9	3.2	59.7*	-2.6	32.5	-16.8	59.0*
CCOc1ccc(N(CC)S(=O)(=O)c2c(C)[nH]c(=O)[nH]c2=O)cc1	-5.9	0.7	0.3	-0.7	5.2	7.4	x
Cc1ccc(NC(=O)c2ccc(C)cc2)cc1	-3.6	-99.4	-155.8	3.5	-114.2	-191.0	-77.7
O=C(NCCCN1CCOCC1)C(=O)N/N=C/c1ccccc1	-5.8	-13.3	2.6	4.6	-8.6	17.5	x
C[C@H](CO)N1C[C@H](C)[C@@H](CN(C)C(=O)Nc2ccc(C(C)(C)C)cc2)OCc2cn(nn2)CCCC1=O	-4.5	x	x	x	x	x	x
O=C(NCc1ccccc1)c1c(Cl)nc(Cl)c(Cl)c1Cl	-12.9	11.1	50.8*	-0.3	1.2	5.9	12.9
COc1ccc(-c2csc(Nc3ccccc3)n2)cc1	-1.9	-112.4	-196.5	-1.4	-121.1	-171.6	-81.7
COc1ccc(C(=O)Nc2ccccc2C(=O)N/N=C/c2ccccn2)cc1OC	-0.9	-15.1	55.6*	-3.1	45.0	-66.6	-21.0
CC(C)(C)C(=O)N/C(N)=N/c1nc2ccccc2o1	-2.7	-73.1	-156.0	1.1	-101.2	-226.4	-141.1
Nc1ccc(-c2nc3cc([N+](=O)[O-])ccc3o2)cc1	3.0	-124.5	-179.6	-3.5	-55.8	-172.0	-114.5
COc1ccc(COc2cc(-c3cccc(OC)c3)nc3ccc(N)cc23)cc1	-3.0	4.9	52.2*	1.6	33.0	-118.5	-2.2
CCOc1ccccc1NC(=O)N1CCC(NC(=O)c2cccc(C)c2)CC1	-5.3	-0.3	5.8	3.3	10.3	1.5	x
Cc1cc(F)ccc1NC(=O)C1CCN(C(=O)Nc2ccccc2)CC1	x	-2.6	-2.4	1.4	6.9	-8.0	x
CC(=O)c1cccc(Nc2nc(-c3ccccc3)cs2)c1	-7.5	-85.8	-265.2	-4.1	-138.8	-221.5	-103.0
CCCCOc1ccc(Br)cc1/C(C)=N/NC1=NCCN1	-11.5	-32.1	76.4*	3.1	-61.5	-42.4	52.7*
COc1ccccc1OCCSc1nc2ccccc2n1CC(=O)O	-7.8	-32.2	x	x	x	x	x
C[C@H](O)[C@@H]1CN2CCc3c([nH]c4c(-c5ccccc5)cccc34)[C@@H]2C[C@@H]1N(C)C(=S)NCCc1ccccc1	-8.4	x	x	x	x	x	x
Cc1occc1C(=O)N/N=C/c1ccc(-c2ccccc2)cc1	-9.8	-103.4	-206.4	4.6	-163.1	-239.4	-72.4
COc1ccc(C)cc1NC(=O)CSc1ccc(-c2sc(C)nc2C)nn1	-0.8	26.2	51.2*	0.7	23.0	-33.1	9.5
CCn1c(C)nnc1SCC(=O)NC1CCCC1	-8.3	3.1	9.9	1.5	-6.6	8.7	x
CCCCC(=O)NC(c1ccc(C(C)C)cc1)c1ccc2cccnc2c1O (configuration not stated)	-0.8	-9.9	60.7*	2.3	51.2	-28.7	82.0*
COC(=O)c1ccccc1NC1=C/C(=N\S(=O)(=O)c2cccs2)c2ccccc2C1=O	-3.9	10.6	51.7*	6.6	-17.3	16.7	65.5*
CCOc1ccc(C2/C(=C(/O)c3ccc(F)cc3)C(=O)C(=O)N2CCCN(C)C)cc1 (configuration not stated)	-3.8	-11.1	13.0	1.3	3.2	-0.3	x
CCOC(=O)N1CCN(C(=O)CSCc2ccc(Cl)cc2)CC1	-3.4	-29.3	-0.9	1.7	-8.1	-51.0	x
Cn1c(SCC(=O)O)nnc1-c1ccc2ncccc2c1	-0.6	x	-0.8	-0.2	x	6.4	x
O=C(NN1C(=O)/C(=C\c2cccnc2)SC1=S)c1ccco1	4.3	0.6	-0.6	2.2	-4.6	-2.2	x
